Experimental data as given in ChEMBL document CHEMBL5715950, “Characterization of molecular and cellular functions of the cyclin-dependent kinase CDK9 using a novel specific inhibitor” (Br J Pharmacol, 2014).
Active and inactive are the calls of the source. The rule behind the calls is not given here.

Columns and labels:
[1] = test system: Leukemia cell; assay: Induction of apoptosis in human Acute myeloid leukemic cell at > 2 uM incubated for 24 hrs by Annexin V-FITC/PI staining based flow cytometric analysis; type: functional
In short: (§1)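 Cells grown at 37°C, 5% CO2 (A549, HeLa, MCF7 in DMEM high glucose; HCT116 in McCoy's 5A; THP1 and primary AML M4 apheresis blasts in RPMI1640), exposed to inhibitor or DMSO for 24 h. Apoptotic fraction by flow cytometry after annexin V-fluorescein/propidium iodide double staining. Means ± SD of three biological replicates; AML blasts from one patient, three technical replicates. Student's t-test versus DMSO/untreated.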

[2] = molecular target: Cyclin-dependent kinase 9 (Homo sapiens) (UniProt P50750); assay: Inhibition of CDK9 in human HeLa cells assessed as downregulation of Serine 5 phosphorylation at 10 uM incubated for 60 mins by Western blotting analysis; type: cell-based
[3] = Selectivity ratio of IC50 for inhibition of CDK9/Cyclin T1 (unknown origin) to IC50 for inhibition of CDK2/Cyclin A (unknown origin)
[4] = molecular target: T1, CDK7/Cyclin H/MNAT1 (Homo sapiens, UniProt P50613); assay: Inhibition of CDK7/Cyclin H/MAT1 (unknown origin) using ULight MBP peptide as substrate in presence of ATP incubated for 1 hr by FRET based LANCE Ultra KinaSelect screen assay; type: protein-complex assay
[5] = molecular target: Cyclin-dependent kinase 9 (Homo sapiens) (UniProt P50750); assay: Inhibition of CDK9 in human MCF7 cells assessed as upregulation of p53 protein at 10 uM incubated for 4 hrs by Western blotting analysis; type: cell-based
[6] = molecular target: Cyclin-dependent kinase 9 (Homo sapiens) (UniProt P50750); assay: Inhibition of CDK9 in human A549 cells assessed as downregulation of MYC mRNA expression at 1 to 10 uM incubated for 90 mins by RT-qPCR analysis relative to control; type: cell-based; settings: dose 1-10 µM
[7] = Transcription level in human HCT-116 cells nuclear extract fused with Gal4-VP16 at 10 uM in presence of ATP by phosphorimaging analysis relative to control
[8] = test system: THP-1; assay: Induction of apoptosis in human THP-1 cells at > 2 uM incubated for 24 hrs by Annexin V-FITC/PI staining based flow cytometric analysis; type: functional, cell-based; in short: as §1
[9] = test system: HeLa; assay: Inhibition of RNA synthesis in human HeLa cells stably transfected with luciferase reporter gene incubated for 30 mins followed by doxycycline addition and measured after 60 mins by RT-qPCR analysis; type: functional, cell-based; settings: time 90.0 min
In short: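 Stably transfected HeLa cells carrying a tetracycline-inducible luciferase reporter: inhibitor or DMSO for 30 min, then 1 μg/mL doxycycline for 60 min. De novo reporter transcripts measured by RT-qPCR.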

[10] = molecular target: Cyclin-dependent kinase 9 (Homo sapiens) (UniProt P50750); assay: Inhibition of CDK9 in human A549 cells assessed as downregulation of GAPDH mRNA expression at 2 to 6 uM incubated for 90 mins by RT-qPCR analysis relative to control; type: cell-based; settings: dose 2-6 µM
[11] = molecular target: Cyclin-dependent kinase 4/cyclin D1 (Homo sapiens, UniProt P11802); assay: Inhibition of CDK4/Cyclin D1 (unknown origin) using ULight MBP peptide as substrate in presence of ATP incubated for 1 hr by FRET based LANCE Ultra KinaSelect screen assay; type: protein-complex assay
[12] = molecular target: Cyclin-dependent kinase 9 (Homo sapiens) (UniProt P50750); assay: Inhibition of CDK9 in human A549 cells assessed as downregulation of p21 mRNA expression at 1 to 10 uM incubated for 90 mins by RT-qPCR analysis relative to control; type: cell-based; settings: dose 1-10 µM
[13] = test system: THP-1; assay: Induction of apoptosis in human THP-1 cells at 10 uM incubated for 24 hrs by Annexin V-FITC/PI staining based flow cytometric analysis relative to control; type: functional; in short: as §1
[14] = Selectivity ratio of IC50 for inhibition of CDK9/Cyclin T1 (unknown origin) to IC50 for inhibition of CDK6/Cyclin D3 (unknown origin)
[15] = Selectivity ratio of IC50 for inhibition of CDK9/Cyclin T1 (unknown origin) to IC50 for inhibition of CDK1/Cyclin B1 (unknown origin)
[16] = molecular target: Tyrosine-protein kinase ABL2 (Homo sapiens, UniProt P42684); assay: Inhibition of ABL2 (unknown origin) assessed as residual activity at 10 uM incubated for 120 mins in presence of 33P-ATP by radiometric kinase assay relative to control
[17] = molecular target: Cyclin-dependent kinase 9 (Mus musculus) (UniProt Q99J95); assay: Inhibition of CDK9 in mouse Embryonic stem cell assessed as downregulation of Serine 2 phosphorylation by measuring fold decrease at 10 uM incubated for 90 mins by Western blotting analysis; type: cell-based
In short: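 Mouse embryonic stem cells treated with 10 μM inhibitor or DMSO for 90 or 180 min; whole-cell Western blot for RNAPII CTD Ser2-P. Band signals quantified densitometrically and normalised to total RNAPII.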

[18] = molecular target: Cyclin-dependent kinase 9 (Homo sapiens) (UniProt P50750); assay: Inhibition of CDK9 in human HeLa cells assessed as downregulation of Serine 7 phosphorylation at 10 uM incubated for 60 mins by Western blotting analysis; type: cell-based
[19] = molecular target: Cyclin-dependent kinase 9 (Homo sapiens) (UniProt P50750); assay: Inhibition of CDK9 in human MCF7 cells assessed as upregulation of p53 phosphorylation at Ser392 at 10 uM incubated for 4 hrs by Western blotting analysis; type: cell-based
[20] = Displacement of kinase tracer 236 from CDK2/Cyclin A (unknown origin) assessed as dissociation constant incubated for 1 hr by LanthScreen Eu kinase binding assay; parameters: species or system Homo sapiens
[21] = molecular target: Cyclin-dependent kinase 9 (Homo sapiens) (UniProt P50750); assay: Inhibition of CDK9 in human A549 cells assessed as downregulation of PLK2 mRNA expression at 2 to 6 uM incubated for 90 mins by RT-qPCR analysis relative to control; type: cell-based; settings: dose 2-6 µM
[22] = molecular target: Cyclin-dependent kinase 9 (Homo sapiens) (UniProt P50750); assay: Inhibition of CDK9 in human THP-1 cells assessed as downregulation of RPS15 mRNA expression by RT-qPCR analysis; type: cell-based
[23] = molecular target: Cyclin-dependent kinase 9 (Homo sapiens) (UniProt P50750); assay: Inhibition of CDK9 in human A549 cells assessed as downregulation of MYC mRNA expression at 2 to 6 uM incubated for 90 mins by RT-qPCR analysis relative to control; type: cell-based; settings: dose 2-6 µM
[24] = molecular target: Glycogen synthase kinase-3 alpha (Homo sapiens, UniProt P49840); assay: Inhibition of GSK3A (unknown origin) assessed as residual activity at 10 uM incubated for 120 mins in presence of 33P-ATP by radiometric kinase assay relative to control
[25] = molecular target: Cyclin-dependent kinase 9 (Homo sapiens) (UniProt P50750); assay: Inhibition of CDK9 in human A549 cells assessed as downregulation of CCND1 mRNA expression at 2 to 6 uM incubated for 90 mins by RT-qPCR analysis relative to control; type: cell-based; settings: dose 2-6 µM
[26] = molecular target: T1, CDK7/Cyclin H/MNAT1; assay: Displacement of kinase tracer 236 from CDK7/Cyclin H/MAT1 (unknown origin) assessed as dissociation constant incubated for 1 hr by LanthScreen Eu kinase binding assay; type: protein-complex assay
[27] = molecular target: Cyclin-dependent kinase 9 (Homo sapiens) (UniProt P50750); assay: Inhibition of CDK9 in human HeLa cells assessed as upregulation of serine 5 phosphorylation at 10 uM incubated for 1 hr by chromatin immunoprecipitation assay; type: cell-based
[28] = molecular target: Cyclin-dependent kinase 9 (Homo sapiens) (UniProt P50750); assay: Inhibition of CDK9 in human A549 cells assessed as downregulation of RPL3 mRNA expression at 1 to 10 uM incubated for 90 mins by RT-qPCR analysis relative to control; type: cell-based; settings: dose 1-10 µM
[29] = molecular target: Calcium/calmodulin-dependent protein kinase type IV (Homo sapiens, UniProt Q16566); assay: Inhibition of CAMK4 (unknown origin) incubated for 120 mins in presence of 33P-ATP by radiometric kinase assay
Sequence of Calcium/calmodulin-dependent protein kinase type IV (Q16566 whole entry): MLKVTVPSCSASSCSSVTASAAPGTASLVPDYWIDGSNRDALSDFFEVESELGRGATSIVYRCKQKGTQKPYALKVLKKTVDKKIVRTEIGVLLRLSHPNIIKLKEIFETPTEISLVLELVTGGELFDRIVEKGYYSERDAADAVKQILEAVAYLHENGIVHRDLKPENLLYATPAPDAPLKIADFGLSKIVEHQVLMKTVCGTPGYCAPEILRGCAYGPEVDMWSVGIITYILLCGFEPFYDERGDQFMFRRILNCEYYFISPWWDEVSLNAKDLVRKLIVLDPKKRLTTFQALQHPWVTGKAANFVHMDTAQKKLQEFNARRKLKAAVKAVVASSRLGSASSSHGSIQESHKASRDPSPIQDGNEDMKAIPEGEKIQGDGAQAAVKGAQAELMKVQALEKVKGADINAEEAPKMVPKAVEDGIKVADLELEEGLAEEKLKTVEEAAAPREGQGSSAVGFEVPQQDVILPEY

Sequence of Cyclin-dependent kinase 9 (Homo sapiens) (P50750 whole entry, the tested form may be a part): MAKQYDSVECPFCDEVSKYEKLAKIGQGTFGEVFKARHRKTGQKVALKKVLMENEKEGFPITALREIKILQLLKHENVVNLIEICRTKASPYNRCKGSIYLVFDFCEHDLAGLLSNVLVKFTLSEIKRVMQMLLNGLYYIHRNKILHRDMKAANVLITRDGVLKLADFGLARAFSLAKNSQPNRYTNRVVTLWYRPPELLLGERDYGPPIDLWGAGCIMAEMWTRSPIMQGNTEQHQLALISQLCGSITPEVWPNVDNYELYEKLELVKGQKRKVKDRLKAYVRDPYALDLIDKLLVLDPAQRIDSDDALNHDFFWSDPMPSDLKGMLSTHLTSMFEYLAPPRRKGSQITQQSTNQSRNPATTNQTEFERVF
T1 sequence (P51946 whole entry): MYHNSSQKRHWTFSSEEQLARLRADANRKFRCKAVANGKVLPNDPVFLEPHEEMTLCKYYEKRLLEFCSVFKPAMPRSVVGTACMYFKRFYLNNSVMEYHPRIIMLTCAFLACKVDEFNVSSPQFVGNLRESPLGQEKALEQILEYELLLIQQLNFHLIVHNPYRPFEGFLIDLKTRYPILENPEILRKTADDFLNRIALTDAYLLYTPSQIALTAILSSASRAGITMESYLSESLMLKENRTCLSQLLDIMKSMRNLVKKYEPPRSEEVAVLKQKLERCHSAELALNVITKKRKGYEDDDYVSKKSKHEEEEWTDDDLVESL
T1 sequence (P50613 whole entry): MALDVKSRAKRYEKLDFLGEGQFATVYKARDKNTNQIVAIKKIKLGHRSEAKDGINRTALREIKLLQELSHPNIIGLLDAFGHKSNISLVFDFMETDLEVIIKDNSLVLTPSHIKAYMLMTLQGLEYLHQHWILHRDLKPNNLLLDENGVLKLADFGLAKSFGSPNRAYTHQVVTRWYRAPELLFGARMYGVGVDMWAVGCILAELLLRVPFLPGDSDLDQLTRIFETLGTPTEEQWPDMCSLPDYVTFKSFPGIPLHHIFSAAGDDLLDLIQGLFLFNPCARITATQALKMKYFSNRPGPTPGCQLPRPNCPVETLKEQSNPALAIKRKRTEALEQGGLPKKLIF
T1 sequence (P51948 whole entry, further chain): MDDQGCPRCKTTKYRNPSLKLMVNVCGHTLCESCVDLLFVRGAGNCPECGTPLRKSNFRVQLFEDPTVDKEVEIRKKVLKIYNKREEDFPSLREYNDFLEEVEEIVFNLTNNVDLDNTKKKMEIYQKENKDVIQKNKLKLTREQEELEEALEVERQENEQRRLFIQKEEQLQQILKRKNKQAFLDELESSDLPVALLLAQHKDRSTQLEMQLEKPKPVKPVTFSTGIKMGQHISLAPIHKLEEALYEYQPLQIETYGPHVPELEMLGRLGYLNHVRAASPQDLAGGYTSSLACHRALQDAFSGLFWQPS
Sequence of Glycogen synthase kinase-3 alpha (P49840 2-483 limits assumed): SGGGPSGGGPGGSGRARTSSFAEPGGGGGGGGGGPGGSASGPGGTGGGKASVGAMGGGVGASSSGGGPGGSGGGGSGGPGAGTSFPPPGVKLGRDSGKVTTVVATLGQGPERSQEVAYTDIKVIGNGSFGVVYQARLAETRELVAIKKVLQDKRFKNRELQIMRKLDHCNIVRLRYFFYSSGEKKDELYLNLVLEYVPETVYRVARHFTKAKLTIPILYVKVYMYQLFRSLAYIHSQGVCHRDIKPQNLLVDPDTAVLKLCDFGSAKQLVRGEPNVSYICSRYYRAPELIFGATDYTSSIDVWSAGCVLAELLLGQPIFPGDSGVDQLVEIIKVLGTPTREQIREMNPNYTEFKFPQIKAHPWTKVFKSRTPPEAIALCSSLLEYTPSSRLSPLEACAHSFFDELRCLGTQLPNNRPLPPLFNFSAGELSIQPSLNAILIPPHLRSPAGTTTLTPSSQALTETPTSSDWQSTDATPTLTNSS
Sequence of Tyrosine-protein kinase ABL2 (P42684 whole entry): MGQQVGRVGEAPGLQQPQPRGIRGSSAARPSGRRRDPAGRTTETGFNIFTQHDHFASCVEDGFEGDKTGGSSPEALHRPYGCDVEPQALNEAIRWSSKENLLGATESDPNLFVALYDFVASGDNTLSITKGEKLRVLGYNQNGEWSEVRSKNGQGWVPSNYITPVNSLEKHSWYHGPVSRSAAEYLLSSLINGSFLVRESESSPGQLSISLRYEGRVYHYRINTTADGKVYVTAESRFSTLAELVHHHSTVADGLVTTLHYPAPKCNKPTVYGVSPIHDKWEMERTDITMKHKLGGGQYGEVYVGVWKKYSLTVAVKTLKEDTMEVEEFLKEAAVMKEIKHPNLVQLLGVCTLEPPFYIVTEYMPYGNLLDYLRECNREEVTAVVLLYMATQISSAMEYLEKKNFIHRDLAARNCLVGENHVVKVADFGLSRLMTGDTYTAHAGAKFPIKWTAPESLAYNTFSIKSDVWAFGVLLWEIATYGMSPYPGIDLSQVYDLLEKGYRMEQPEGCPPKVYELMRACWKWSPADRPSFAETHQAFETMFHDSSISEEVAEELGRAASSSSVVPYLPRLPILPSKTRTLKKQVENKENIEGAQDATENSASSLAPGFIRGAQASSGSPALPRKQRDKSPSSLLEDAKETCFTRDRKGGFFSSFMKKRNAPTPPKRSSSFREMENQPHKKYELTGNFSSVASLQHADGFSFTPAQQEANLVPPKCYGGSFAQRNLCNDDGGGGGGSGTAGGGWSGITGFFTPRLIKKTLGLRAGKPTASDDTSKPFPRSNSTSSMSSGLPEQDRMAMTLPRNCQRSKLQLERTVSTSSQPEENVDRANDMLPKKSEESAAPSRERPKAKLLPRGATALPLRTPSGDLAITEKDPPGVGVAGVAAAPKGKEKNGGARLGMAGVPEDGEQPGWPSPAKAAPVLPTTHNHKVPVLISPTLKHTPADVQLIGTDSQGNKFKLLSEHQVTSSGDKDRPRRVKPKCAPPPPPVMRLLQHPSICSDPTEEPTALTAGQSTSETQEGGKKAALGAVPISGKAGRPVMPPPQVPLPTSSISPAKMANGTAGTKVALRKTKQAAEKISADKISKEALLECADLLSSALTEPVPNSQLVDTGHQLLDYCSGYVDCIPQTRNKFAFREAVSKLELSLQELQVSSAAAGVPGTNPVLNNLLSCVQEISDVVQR
Sequence of Cyclin-dependent kinase 4/cyclin D1 (P11802 whole entry): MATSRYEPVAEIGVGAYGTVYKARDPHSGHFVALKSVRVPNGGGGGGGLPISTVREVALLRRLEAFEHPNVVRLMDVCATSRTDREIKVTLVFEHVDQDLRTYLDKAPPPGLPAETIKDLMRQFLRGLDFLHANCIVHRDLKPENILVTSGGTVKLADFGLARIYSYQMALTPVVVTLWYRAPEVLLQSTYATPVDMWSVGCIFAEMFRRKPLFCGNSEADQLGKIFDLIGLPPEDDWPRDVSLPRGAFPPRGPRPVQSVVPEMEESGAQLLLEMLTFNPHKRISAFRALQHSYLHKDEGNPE
Sequence of Cyclin-dependent kinase 4/cyclin D1 (P24385 whole entry, further chain): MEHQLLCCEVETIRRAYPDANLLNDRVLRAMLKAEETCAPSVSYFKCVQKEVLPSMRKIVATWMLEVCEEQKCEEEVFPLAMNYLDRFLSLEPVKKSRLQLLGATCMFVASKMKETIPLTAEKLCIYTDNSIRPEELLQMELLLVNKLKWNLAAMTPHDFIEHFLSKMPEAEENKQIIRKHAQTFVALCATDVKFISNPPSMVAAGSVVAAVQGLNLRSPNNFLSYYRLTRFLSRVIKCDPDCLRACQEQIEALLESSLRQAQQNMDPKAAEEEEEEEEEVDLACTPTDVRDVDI
Sequence of Cyclin-dependent kinase 9 (Mus musculus) (Q99J95 whole entry): as the sequence (P50750 whole entry, the tested form may be a part) above, with S17T, R37K, K40Q, N258K, Y262F counted along it

Compound: COc1ccccc1-c1cc(Nc2cccc(NS(C)(=O)=O)c2)ncn1
- Activity [1]: Active
- inhibition [2]: inactive
- Ratio IC50 [3]: 55
- IC50 [4]: > 10 µM
- inhibition [5]: Active
- inhibition [6]: 50%
- level, % of control at 10 µM [7]: 20%
- Activity [8]: Active
- inhibition [9]: Dose-Dependent Effect
- inhibition [10]: 50%
- IC50 [11]: 9.24 µM
- inhibition [12]: 50%
- Activity [13]: 45%
- Ratio IC50 [14]: > 227
- Ratio IC50 [15]: 125
- Activity [16]: 27%
- fold change (FC) [17]: 1.6
- inhibition [18]: inactive
- inhibition [19]: Active
- Kd [20]: 1.01 µM
- inhibition [21]: 50%
- inhibition [22]: Active
- inhibition [23]: 50%
- Activity [24]: 9.5%
- inhibition [25]: 50%
- Kd [26]: 16 µM
- inhibition [27]: Active
- inhibition [28]: 50%
- IC50 [29]: > 20 µM
